The record followed here is ChEMBL document CHEMBL1156058, “Discovery of disubstituted phenanthrene imidazoles as potent, selective and orally active mPGES-1 inhibitors” (Bioorg Med Chem Lett, 2009).

Activity calls are given as the source filed them. The rule behind the calls is not given here.

For orientation: half-life means the time in which the quantity being followed falls by half. In general, bioavailability refers to the share of a dose that reaches the circulation, judged against a reference dose that is usually intravenous. As usually defined, the IC50 is the midpoint of a concentration-inhibition curve. As a reminder, the Tmax is the time from dosing to the highest level. One may read the ED50 as the dose that gives a 50% effect, or the effect in half of the subjects.

The nature of data set [1]: Metabolic stability in human liver hepatocytes assessed as compound remaining after 2 hrs. The data set is classed as ADME, cell-based, Hepatocyte. The settings on record: read-out: Stability. Put shortly: (§1)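 Compound incubated with hepatocytes (rat or human) for 2 h at 37 °C; read-out is % parent compound remaining; values are means of at least two experiments.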
The nature of data set [2]: Half life in rat at 5 mg/kg, iv administered as single dose. In kind it is ADME, organism-based. Further details: dose 5 mg/kg, route intravenous. Particulars: in vivo.
A short description of data set [3]: Oral bioavailability in rat at 20 mg/kg administered as single dose. The data set is classed as ADME, organism-based. Particulars: in vivo.
Data set [4] in a line: Metabolic stability in rat liver hepatocytes assessed as compound remaining after 2 hrs. The data set is classed as ADME, cell-based, Hepatocyte. Particulars: read-out: Stability. Put shortly:
as §1

Data set [5] deals with T1, Prostaglandin E synthase (Homo sapiens, UniProt O14684).
T1 sequence (O14684 whole entry): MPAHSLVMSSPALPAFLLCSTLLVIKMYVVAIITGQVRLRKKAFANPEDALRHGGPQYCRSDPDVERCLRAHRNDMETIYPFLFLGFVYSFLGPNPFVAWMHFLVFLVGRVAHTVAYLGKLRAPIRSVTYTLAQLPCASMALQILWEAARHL
The experiment in a line: Displacement of [3H]PGH2 from human recombinant PGES1 expressed in CHOK1 cells. The data set is classed as cell-based, CHO-K1. On the technique in general: In a radioligand displacement assay an active substance lowers the binding of a labelled ligand.

The test system of data set [6] is Blood. The experiment in a line: Inhibition of PGE2 production in LPS-stimulated human whole blood. In kind it is functional, tissue-based.
The nature of data set [7]: Tmax in rat at 20 mg/kg. The data set is classed as ADME, organism-based. Further details: dose 20 mg/kg. Particulars: in vivo.
The next data set relates to A549. The experiment in a line: Inhibition of PGF2alpha production in human A549 cells in presence of 50% fetal bovine serum. In kind it is functional, cell-based.
For another data set, the system named is Cavia porcellus. The experiment in a line: Analgesic activity against LPS-induced thermal hyperalgesia in po dosed Hartley guinea pig assessed as decrease in paw withdrawal latency administered 1 hr before LPS challenge measured after […]. The data set is classed as functional.
Data set [8] in a line: Inhibition of PGES1 in guinea pig whole blood. Particulars: Cavia porcellus. The data set is classed as tissue-based.
A short description of data set [9]: Half life in monkey. The settings on record: rhesus monkey, in vivo. The data set is classed as ADME, organism-based, Macaca mulatta.
Data set [10] has as its target Prostaglandin E synthase 2 (Homo sapiens, UniProt Q9H7Z7). The data set can be described thus: Inhibition of human PGES2.
The target of the next data set is T2, Thromboxane-A synthase (Homo sapiens, UniProt P24557).
T2 sequence (P24557 whole entry): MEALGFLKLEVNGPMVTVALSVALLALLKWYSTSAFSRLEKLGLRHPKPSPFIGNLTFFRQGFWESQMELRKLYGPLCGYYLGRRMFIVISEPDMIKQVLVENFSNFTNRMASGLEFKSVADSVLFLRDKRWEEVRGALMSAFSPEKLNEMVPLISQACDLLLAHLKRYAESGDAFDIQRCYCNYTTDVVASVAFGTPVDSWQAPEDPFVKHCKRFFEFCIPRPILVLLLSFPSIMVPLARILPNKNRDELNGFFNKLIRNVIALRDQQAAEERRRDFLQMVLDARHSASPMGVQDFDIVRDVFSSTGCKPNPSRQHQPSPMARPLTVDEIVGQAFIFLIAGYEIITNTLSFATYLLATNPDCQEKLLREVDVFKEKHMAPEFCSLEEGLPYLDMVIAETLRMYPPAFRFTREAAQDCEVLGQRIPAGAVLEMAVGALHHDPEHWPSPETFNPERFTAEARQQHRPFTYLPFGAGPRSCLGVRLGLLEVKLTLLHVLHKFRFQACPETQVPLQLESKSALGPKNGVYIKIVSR
The data set can be described thus: Inhibition of TX synthase.

The subject of data set [11] is Blood. The data set can be described thus: Inhibition of TXB2 production in LPS-stimulated human whole blood. The data set is classed as functional, tissue-based.
Data set [12] concerns Blood. The data set can be described thus: Inhibition of PGD2 production in LPS-stimulated human whole blood. In kind it is functional, tissue-based.
The test system of data set [13] is Blood. The data set can be described thus: Inhibition of PGI2 production in LPS-stimulated human whole blood. The data set is classed as functional, tissue-based.
The target in data set [14] is T1, Prostaglandin E synthase. The experiment in a line: Inhibition of mPGES1 in IL-1-beta-stimulated human A549 cells assessed as blockade of PGH2 to PGE2 conversion in presence of 50% fetal bovine serum. In kind it is cell-based.
The subject of data set [15] is Blood. The experiment in a line: Inhibition of TXA2 production in human whole blood. In kind it is functional, tissue-based.

Prostaglandin E synthase 2, sequence (Q9H7Z7 whole entry): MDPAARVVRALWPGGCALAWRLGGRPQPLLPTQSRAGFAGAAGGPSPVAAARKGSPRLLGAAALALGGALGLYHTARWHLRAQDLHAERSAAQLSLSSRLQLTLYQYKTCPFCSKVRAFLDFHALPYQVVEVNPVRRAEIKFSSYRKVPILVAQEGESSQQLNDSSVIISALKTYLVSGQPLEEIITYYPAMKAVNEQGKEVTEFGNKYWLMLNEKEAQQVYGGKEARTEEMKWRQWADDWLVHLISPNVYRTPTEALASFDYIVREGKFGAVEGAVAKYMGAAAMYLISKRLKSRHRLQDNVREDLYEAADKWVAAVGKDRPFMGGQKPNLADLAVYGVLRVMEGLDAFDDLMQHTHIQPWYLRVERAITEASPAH

As for `CC(C)(O)Cc1ccc2c(c1)c1cc(OCCCC(F)(F)F)ccc1c1nc(-c3c(C#N)cccc3C#N)[nH]c21`, the remaining at 2 h in data set [1] was 98%; in [4], 92%. Further, in data set [2], the half-life was 3.3 h. In data set [3], this compound had a bioavailability of 85%. Moreover, the IC50 on Prostaglandin E synthase [5] was 1 nM; in the data set with Blood [6], 250 nM.

As to `CC(C)(O)Cc1ccc2c(c1)c1cc(Cl)ccc1c1nc(-c3c(C#N)cccc3C#N)[nH]c21`, the half-life in data set [2] was 8.4 h. The 50% inhibitory concentration (IC50) on Prostaglandin E synthase [5] was found to be 2 nM; in the data set with Blood [6] it was 250 nM. In data set [7], the Tmax turned out to be 1 h.

As to `N#Cc1cccc(C#N)c1-c1nc2c3ccc(Cl)cc3c3ccccc3c2[nH]1`, the remaining at 2 h in data set [1] was 90%. Also, the half-life in [2] was 1.5 h; in data set [9], 1.3 h. In addition, the figures for the IC50 (with A549; in data set [8]; in data set [10]) were over 40000 nM, 100 nM and over 30000 nM, respectively. In the data set with Cavia porcellus, the ED50 worked out at 100 mg/kg.

Regarding `CS(=O)(=O)c1ccc(-c2ccc3c(c2)c2cc(Cl)ccc2c2nc(-c4c(C#N)cccc4C#N)[nH]c32)cc1`, it took 410 nM to reach half-maximal inhibition in the data set on Blood [6] (IC50).

Take `CC(C)(O)C#Cc1ccc2c(c1)c1cc(C#CC3CC3)ccc1c1nc(-c3c(C#N)cccc3C#N)[nH]c21`: the half-life in data set [2] is 40 h. The IC50 is 1 nM at Prostaglandin E synthase [5] and 76 nM in the data set with Blood [6].

Regarding `N#Cc1cccc(C#N)c1-c1nc2c3ccc(Cl)cc3c3cc(C#Cc4ccncc4)ccc3c2[nH]1`, it took 390 nM to reach half-maximal inhibition in the data set on Blood [6] (IC50).

`CS(=O)(=O)c1ccc2c(c1)c1cc(Cl)ccc1c1nc(-c3c(C#N)cccc3C#N)[nH]c21` had an IC50 in the data set on Blood [6] of over 10000 nM.

`N#Cc1cccc(C#N)c1-c1nc2c3ccc(Cl)cc3c3cc(C#Cc4cccnc4)ccc3c2[nH]1` had an IC50 in the data set with Blood [6] of 530 nM.

`CC(C)(O)Cc1ccc2c(c1)c1cc(OCC3CC3)ccc1c1nc(-c3c(C#N)cccc3C#N)[nH]c21`: the remaining at 2 h in [1] is over 99%. Moreover, the half-life in data set [2] is 5.5 h. The bioavailability in data set [3] turned out to be 36%. Further, the concentration for half-maximal inhibition (IC50) at Prostaglandin E synthase [5] is 3 nM; with Blood [6], 350 nM.

Consider `CC(C)(O)C#Cc1ccc2c(c1)c1cc(Cl)ccc1c1nc(-c3c(C#N)cccc3C#N)[nH]c21`, for which the IC50 against Thromboxane-A synthase was 800 nM; with A549, over 40000 nM; in [8], 100 nM; with Blood [11] it was over 40000 nM; in data set [10], over 30000 nM; with Blood [6] it was 200 nM. Further, the remaining at 2 h in data set [1] and in data set [4] was 97% throughout. Further, the half-life in data set [2] was 20 h. In addition, the ED50 with Cavia porcellus turned out to be 30 mg/kg. Further, the outcome with Blood [12] and with Blood [13] was inactive.

Take `N#Cc1cccc(C#N)c1-c1nc2c3ccc(Cl)cc3c3cc(OCCn4cccc4)ccc3c2[nH]1`: the IC50 with Blood [6] turned out to be 380 nM.

`N#CCCCOc1ccc2c(c1)c1cc(Cl)ccc1c1nc(-c3c(C#N)cccc3C#N)[nH]c21`: the IC50 in the data set on Blood [6] was 380 nM.

Take `CC(C)(O)Cc1ccc2c(c1)c1cc(OCCC3CC3)ccc1c1[nH]c(-c3c(C#N)cc(F)cc3C#N)nc21`: the figures for the half-inhibitory concentration (IC50) (at Thromboxane-A synthase; in data set [10]) were 30000 nM and over 30000 nM, respectively. Besides, the results for the remaining at 2 h in [1] and in data set [4] were 81% and 68%, respectively. In data set [2], this compound gave a half-life of 2.3 h. Also, the bioavailability in data set [3] turned out to be 68%.

With `CC(C)(O)c1ccc2c(c1)c1cc(Cl)ccc1c1nc(-c3c(C#N)cccc3C#N)[nH]c21`, half-maximal inhibition with Blood [6] (IC50) was put at 1400 nM.

In the case of `CC(C)(O)Cc1ccc2c(c1)c1cc(OCCC3CC3)ccc1c1nc(-c3c(C#N)cccc3C#N)[nH]c21`, the half-life in data set [2] is 1.6 h. The compound further displayed a bioavailability in data set [3] of 76%. For the same compound, the concentration for half-maximal inhibition (IC50) was determined as 0.9 nM at Prostaglandin E synthase [5] and 220 nM with Blood [6].

On to `CC(=O)c1ccc2c(c1)c1cc(C(C)=O)ccc1c1[nH]c(-c3c(F)cccc3Cl)nc21`, for which the figures for the half-maximal inhibitory concentration (IC50) at Prostaglandin E synthase [14] and at Prostaglandin E synthase [5] were over 50000 nM and 122 nM, respectively.

On to `N#Cc1cccc(C#N)c1-c1nc2c3ccc(Cl)cc3c3cc(C#CC4(O)CCCC4)ccc3c2[nH]1`, for which the IC50 with Blood [6] worked out at 260 nM.

Compound `CC(C)(O)CCc1ccc2c(c1)c1cc(Cl)ccc1c1nc(-c3c(C#N)cccc3C#N)[nH]c21` gave a half-life in data set [2] of 14 h. In the data set on Blood [6], this compound displayed an IC50 of 200 nM.

For `COCC#Cc1ccc2c(c1)c1cc(Cl)ccc1c1nc(-c3c(C#N)cccc3C#N)[nH]c21`, the IC50 in the data set on Blood [6] was 1100 nM.

Consider `CC(C)(O)Cc1ccc2c(c1)c1cc(OCCC3CC3)ccc1c1nc(-c3c(C#N)cc(F)cc3C#N)[nH]c21`, for which the IC50 was over 40000 nM in the data set on A549, over 40000 nM in the data set with Blood [11] and 140 nM in the data set with Blood [6]. The ED50 with Cavia porcellus is 14 mg/kg. For the same compound, the result with Blood [15], in the data set on Blood [12] and in the data set with Blood [13] was inactive.

`CC(C)CCOc1ccc2c(c1)c1cc(CC(C)(C)O)ccc1c1[nH]c(-c3c(C#N)cccc3C#N)nc21`: the remaining at 2 h in [1] was determined as 30%; in [4] it was 8%. The compound further showed a half-life in data set [2] of 4.8 h. Also, the bioavailability in data set [3] turned out to be 46%. In the data set on Blood [6], the IC50 amounted to 150 nM.

Take `CCc1ccc2c(c1)c1cc(C#CC(C)(C)O)ccc1c1[nH]c(-c3c(C#N)cccc3C#N)nc21`: the half-life in data set [2] is 7 h. Further, the values for the IC50 at Prostaglandin E synthase [5] and with Blood [6] were 1 nM and 370 nM, respectively.

On to `CC(C)COc1ccc2c(c1)c1cc(CC(C)(C)O)ccc1c1nc(-c3c(C#N)cccc3C#N)[nH]c21`, for which, in [2], the half-life was 1.3 h. This compound returned a bioavailability in data set [3] of 30%. The IC50 on Prostaglandin E synthase [5] is 3 nM; in the data set with Blood [6], 290 nM.
